{
  "source": "paper PMC7357868",
  "about": "(ACS chemical biology, 2019)",
  "key": {"recombinant hpol κ": {"test_system": "recombinant hpol κ", "conditions": "cited from earlier work"}, "[1]": {"test_system": "hpol κ-proficient HAP-1 cells", "test": "Clonogenic survival assay", "format": "cell-based, human", "conditions": "250 μM TMZ alone, 1 h, 10 days culture"}, "[2]": {"test_system": "hpol κ-deficient HAP-1 cells", "test": "Clonogenic survival assay", "format": "cell-based, human", "conditions": "250 μM TMZ alone"}, "[3]": {"test_system": "hpol κ-proficient HAP-1 cells", "test": "Alkaline comet assay", "format": "cell-based, human", "conditions": "100 μM TMZ alone, 1 h", "how_it_was_run": "(§1)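 100 000 HAP-1 cells per well, test compound 0.5 μM alone or with alkylating agent (100 μM), 1 h; DMSO control. Cells embedded in low-melting agarose (200–300 per well), lysed 1 h, alkaline unwinding (200 mM NaOH, 1 mM EDTA) 20 min RT, electrophoresis 21 V, 30 min, 4 °C, SYBR Gold stain. Read-out is % DNA in tail per cell; ≥20 cells per replicate, three biological replicates, mean ±SD.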"}, "[4]": {"test_system": "hpol κ-deficient HAP-1 cells", "test": "Alkaline comet assay", "format": "cell-based, human", "conditions": "100 μM TMZ alone, 1 h", "how_it_was_run": "as §1"}},
  "data": [
    {"molecule": "CC(C)c1ccc2c(c1)c(SC(C)(C)C)c(CC(C)(C)C(=O)O)n2Cc1ccc(Cl)cc1", "note": "[MK-886]", "values": [
      {"measurement": "IC50", "setting": "recombinant hpol κ", "result": "tens of micromolar"}
    ]},
    {"molecule": "Cn1nnc2c(C(N)=O)ncn2c1=O", "note": "[TMZ, temozolomide, reference compound]", "values": [
      {"measurement": "colonies formed relative to untreated cells", "setting": "[1]", "result": "~ 75%"},
      {"measurement": "colonies formed relative to untreated cells", "setting": "[2]", "result": "less than 50%"},
      {"measurement": "DNA damage (% DNA in tail) over untreated cells", "setting": "[3]", "result": "approximately sevenfold"},
      {"measurement": "DNA damage (% DNA in tail) over control", "setting": "[4]", "result": "significantly greater amount of DNA damage over control"}
    ]},
    {"molecule": "CCOc1nc2cccc(C(=O)OC(C)OC(=O)OC3CCCCC3)c2n1Cc1ccc(-c2ccccc2-c2nn[nH]n2)cc1", "note": "(stereo not drawn) [candesartan, candesartan cilexetil]", "values": [
      {"measurement": "IC50", "setting": "recombinant hpol κ", "result": "tens of micromolar"}
    ]}
  ]
}
